Experimental data from paper PMC5900865 (Clinical Pharmacology in Drug Development, 2017).

Tests used:
[1] = test system: elderly adult men and women; test: Study 2 safety evaluation; type: in vivo, human; conditions: elderly population, single dose of 10 mg
Procedure, shortened: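 Elderly Japanese adults aged 65–85 (10 men, 10 women) were randomized 4:1, double-blind, to one oral 10 mg dose or placebo. Dosing was fasted, in the morning of day 1. Participants stayed on site days 1–5 and were discharged day 6. AEs, weight, vital signs, 12-lead ECG and haematology, chemistry, coagulation and urinalysis were recorded. TEAE incidence and intensity were compared with placebo.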

CYP2E1 = conditions: cited from earlier work
healthy adult men = test: Study 1A safety evaluation; type: in vivo, human
Procedure, shortened: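 Randomized, double-blind, placebo-controlled study in healthy Japanese men. Single oral doses rose from 2.5 to 40 mg, doubling over 5 cohorts of 9 (2:1 drug:placebo). Each escalation followed review of safety data to day 5 and PK data to 48 h. AEs, body weight, vital signs, 12-lead ECG and haematology, chemistry, coagulation and urinalysis were recorded. TEAE incidence, intensity and drug relationship were compared with placebo.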

CYP3A4/5 = conditions: cited from earlier work

In the case of `Cc1ccc(Sc2ccccc2N2CCNCC2)c(C)c1` [Vortioxetine, 1‐[2‐(2,4‐dimethylphenylsulfanyl)phenyl]piperazine], the safety and tolerability [1] is listed as “safe and tolerated”, the “inhibitory or inducing effect in vitro” value (CYP2E1) is listed as “No inhibitory or inducing effect” and the tolerated single dose (healthy adult men; healthy men) is listed as “up to 20 mg”. The AEs reported (healthy adult men; single 40‐mg dose group) was “Seven AEs” and the “inhibitory or inducing effect in vitro” value (CYP3A4/5) was “No inhibitory or inducing effect”.
